Screening results: PubChem BioAssay, several laboratories
HDAC3 inhib = human HDAC3 inhibition; O15379; recombinant HDAC3, fluorogenic peptide/trypsin coupled, fluorescence; inhibition, % at 8.3 µM; 0.15% of 320,000 active; AID 2718; in the data active = inhibition above about 26%, passing the limit was not always enough; inconclusive = no clear call, values can overlap the other calls
Rtt109 Vps75 = C. albicans Rtt109 histone acetyltransferase inhibition | Q5AAJ8 | purified Rtt109/Vps75, ThioGlo CoA-SH fluorescence, 4 h | inhibition, % at 34.9 µM | 0.16% of 330,000 active | AID 540336;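 active = inhibition of at least 50% in every replicate; inconclusive = best replicate reaches 50% inhibition but some replicates fall short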
ALR inh = inhibitors of human sulfhydryl oxidase ALR. purified ALR, DTT oxidation, H2O2 HRP-luminol luminescence. inhibition, % (test concentration not listed). 3.8% of 290,000 active. AID 485317;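 active = mean replicate inhibition above about 79%, with every replicate also reaching it, limit read from the data; inconclusive = only one of the two criteria met; inactive = mean below limit and not every replicate reaching it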
UCH37 inh = human UCH37 deubiquitinating enzyme inhibition; purified proteasome/UCH37, Ub-AMC cleavage fluorescence; inhibition, % (concentration not given with the values); AID 588478; 0.33% of 330,000 active; Q9Y5K5;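 active = mean inhibition over replicate wells above about 20%, limit read from the data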;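 note: 0% = compound-free wells with enzyme and 100% = wells lacking proteasome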
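Test system – human UCH37 enzyme supplied as purified proteasome complex · Incubation – 30 min preincubation with enzyme, 25 min cleavage at room temperature · Detection – AMC fluorescence from Ub-AMC cleavage, excitation 355 nm, emission 460 nm · Benchmarks – no-proteasome wells (full inhibition) and compound-free wells (no inhibition)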
PfM18AAP inh = blocks P. falciparum M18 aspartyl aminopeptidase | inhibition, % at 7.35 µM | recombinant PfM18AAP, H-Glu-NHMec fluorogenic cleavage | 1.2% of 290,000 active | AID 1822;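 active = inhibition above the campaign mean inhibition over all tested compounds plus 3 SD, cut at about 28% in these data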;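 note: 0% = plate median of test compound wells and 100% = 2 mM ZnCl2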
FAS TE block = FAS thioesterase (human) inhibition; P49327; recombinant FAS-TE, OMFH fluorogenic substrate, fluorescence endpoint; inhibition, % at 15 µM; 0.67% of 360,000 active; AID 602261;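 active = compounds whose normalised, plate-corrected inhibition of enzyme fluorescence in the single-dose primary screen is 50% or more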;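 note: 0% = DMSO with enzyme and 100% = substrate without enzyme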
* marks the source's active call; other numbers are inactive results; ? = inconclusive; . = no result shown. Shown are actives, neighbours in structure and some others; about 4.6% of the full set was active somewhere.

SMILES	HDAC3 inhib	Rtt109 Vps75	ALR inh	UCH37 inh	PfM18AAP inh	FAS TE block
COc1ccc(-n2nc(C)cc2Nc2ccccc2C(=O)O)cc1	-15.0	16.2	99.2*	2.2	-1.4	-1.3
COC(=O)C1=C(C(=O)OC)SC2(S1)C(C(=O)OC)=C(C(=O)OC)SC1=C2c2cc(C)ccc2NC1(C)C	9.5	4.4	2.2	10.8	29.3*	-12.3
Cn1c(-c2ccccc2)cc(=O)cc1-c1ccccc1	.	.	.	.	.	-4.7
COc1ccc(-c2nc(CS(=O)CC(=O)NC3CCCC(C)C3C)c(C)o2)cc1OC (centres undefined)	-0.2	7.4	98.9*	3.5	-21.3	-4.5
Cc1c(C)c2c(C)nn(-c3ccccc3)c2[nH]c1=O	-13.8	5.2	4.3	0.3	4.2	-4.9
COc1ccc(C(=O)N2CCN=C2SCc2cccnc2)c(OC)c1	6.2	-16.7	99.7*	7.1	-8.8	-3.6
CC(=NNC(=O)Cc1ccccc1)c1ccc(Br)s1	.	.	.	-0.4	.	.
Cc1ccc(CCC(=O)Nc2ccc(Br)cc2)o1	6.0	1.6	3.0	-1.4	2.5	8.1
CC(Oc1ccc(Br)cc1)C(=O)N(C)CC(=O)Nc1ccc(N2CCOCC2)cc1 (centres undefined)	9.2	-3.1	98.7*	-1.9	.	-2.0
Cc1ccc(-c2cc(-c3n[nH]c(=S)o3)c3ccccc3n2)cc1	-0.3	-2.0	98.3*	-2.7	-22.5	7.2
O=C(NN=Cc1ccc[nH]1)c1ccc([N+](=O)[O-])cc1	.	.	.	8.6	.	.
O=C(/C=C\Nc1ccc2c(c1)OCO2)c1ccc(Cl)s1	-3.1	-3.4	-2.5	6.7	5.4	-5.5
COc1ccc(C=NNC(=O)CCN2CCCCC2c2cccnc2)cc1Cn1cc([N+](=O)[O-])cn1 (centres undefined)	.	.	.	1.8	.	.
COc1ccc(C(=O)COC(=O)CCc2ccccc2)cc1	4.0	6.3	-5.6	1.1	29.6*	8.1
COc1ccc(C=NNc2ccccn2)c(OC)c1OC	.	.	.	10.7	.	.
COc1ccc(C(=O)N/N=C(\Cc2ncc[nH]2)c2ccccc2)cc1	-2.9	2.6	86.8*	.	7.8	-12.8
CC(CCC1CC(C)OC1=O)=NNC(N)=O (centres undefined)	.	.	.	2.0	.	.
COc1ccc(C=NN=C2SCC(=O)N2c2c(C)n(C)n(-c3ccccc3)c2=O)cc1OC	.	.	.	5.3	.	.
CC1CN(C(=O)COC(=O)c2ccc(Cl)nc2)CC(C)O1 (centres undefined)	10.3	10.2	91.4*	0.4	-6.4	-4.1
COc1ccc(N(CC(=O)NN=Cc2ccc(F)cc2)S(=O)(=O)c2ccccc2)cc1	.	.	.	3.4	.	.
COC(C(=O)N/N=C(\C)CC(=O)Nc1ccc(N(C)C)cc1)c1ccccc1 (centres undefined)	1.4	5.3	98.9*	.	10.4	2.4
S=c1[nH]nc(-c2cc(-c3ccccn3)nc3ccccc23)o1	12.4	0.5	18.8	.	1.8	4.5
NS(=O)(=O)c1ccc(NC(=O)/C=C/c2ccco2)cc1	11.3	4.4	95.7*	7.3	1.4	-2.6
COc1ccc(-n2c(SCC(=O)Nc3ccc(C)cc3)nc(O)c(Cc3ccccc3)c2=O)cc1	1.9	1.2	98.3*	-0.3	-1.6	-3.8
CC(=O)N1[C@H](Cc2ccccc2)C=C[C@]1(C)C(=O)NCCc1c[nH]c2ccccc12	0.4	-4.3	99.2*	2.3	-6.7	-2.0
SMILES	HDAC3 inhib	Rtt109 Vps75	ALR inh	UCH37 inh	PfM18AAP inh	FAS TE block
CN(C)c1ccc(NS(=O)(=O)c2cccc(Cl)c2)cc1	-5.7	13.0	98.7*	2.0	27.1	1.6
Nc1ccc(C(=O)Oc2ccc([N+](=O)[O-])cc2)cc1	.	-1.7	23.4	.	6.0	0.9
Cc1nc(-c2ccc(S(=O)(=O)N3CCOCC3)cc2)cs1	-1.7	5.9	93.4*	0.1	-7.8	-0.6
CCOC(=O)c1[nH]c(C)c(C(=O)N2CCCC(Nc3ccc(C)c(C)c3)C2)c1C (centres undefined)	-2.0	-7.8	98.6*	5.9	19.8	-4.1
Oc1ccc(Br)cc1C=NN1CCN(Cc2cccc3ccccc23)CC1	.	.	.	2.5	.	.
CN1/C(=C/C(=O)c2ccc(Cl)cc2)Sc2cc3c(cc21)OCO3	2.9	-7.9	.	-3.3	31.6*	-12.7
O=C(O)/C=C/C(=O)c1ccc2c(c1)CCc1ccccc1-2	2.7	144.1*	58.8	0.1	.	8.5
CON=C(c1ccccc1)c1cccnc1	.	.	.	2.6	.	.
O=C1OCC/C1=C\c1ccc(O)cc1	13.7	0.9	98.2*	6.3	-1.4	-6.2
CCOC(=O)CC(=O)CSc1nc2c(sc(=S)n2-c2ccc(OCC)cc2)c(=O)[nH]1	3.2	9.0	96.5*	4.9	6.9	2.6
Cc1ccccc1/C=C/c1cc[n+](C)cc1	8.1	-24.3	-18.3	-2.1	-8.0	-3.6
CC(=O)N1CCN(c2ccc(N)cc2)CC1	-1.0	-10.0	98.5*	1.5	.	-13.8
O=C(O)c1ccccc1NC(=O)c1cc(-c2ccccc2)nc2ccccc12	-3.8	30.7	98.2*	3.6	4.3	-1.8
CC(C)c1ccc(CNc2ccc3c(c2)ncn3C)cc1	-4.4	1.8	78.2*	-9.4	15.6	-6.2
O=C1CN=CN=CN1c1ccc(Cl)cc1Cl	-2.5	-0.4	5.5	4.3	40.1*	-3.3
CC(=NNc1ccc(Cl)c(Cl)c1)c1ccc(-n2ccnc2)cc1	.	.	.	4.9	.	.
CSC(=NS(=O)(=O)c1cccs1)Nc1ccc(N2CCOCC2)cc1	.	.	.	-1.3	.	.
CCN(CC)c1ccc(NC(=O)CCCCCN2C(=O)c3ccccc3C2=O)cc1	6.7	-3.2	98.9*	1.0	2.6	8.9
Cc1ccc(C(=O)CNc2ccccc2C)cc1	11.8	4.8	0.6	0.8	4.1	9.9
COc1cc(/C=C2/C(=O)CNC2=O)ccc1O	15.5	.	99.0*	.	3.8	-10.5
COc1ccc(Nc2nc(NCc3ccco3)nc(NN=Cc3ccccc3F)n2)cc1	.	.	.	1.6	.	.
CSc1ccc(C(=O)C2CCCN(C(=O)CN3CCOC3=O)C2)cc1 (centres undefined)	0.8	-4.9	-8.9	6.5	-6.3	-3.2
O=S(=O)(c1ccccc1)[C@@]1(c2ccccc2)C[C@@H]2ON=C(c3cccc(Br)c3)[C@@H]2C1	1.5	0.9	-0.1	-0.7	.	55.2*
COc1cc(C=Nn2c(C)nc3ccccc3c2=O)cc(OC)c1O	.	.	.	6.9	.	.
C=CCn1c(Cc2cccc3ccccc23)n[nH]c1=S	1.4	2.9	91.7*	1.1	13.8	-9.8
O=C(O)/C=C/c1ccc(O)c(O)c1	8.3	-0.1	98.2*	2.8	81.7*	-2.2
